Assay outcomes (PubChem)
In the library only some 2.9% were active in any assay of this set; here they are far more common.
CHO-K1 Ca PAM – counter-screen for M1 PAMs: effect in parental CHO-K1 cells. ATP EC20, Fluo-8 calcium fluorescence; 0% at ATP EC20, 100% at ATP max. activation, % at 3 µM. 360,000 compounds, 0.02% hits;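 active means activation above the run cutoff, the mean activation of all test compounds plus 3 SD, cut at about 40% in these data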;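 further: peak over basal fluorescence ratio in a 140 s read after ATP addition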
OX1R antag-1 – blocks the human orexin 1 receptor; 330,000 compounds, 0.43% hits; O43613; inhibition, % at 5 µM; CHO/OX1R cells, Fluo-8 calcium fluorescence, orexin A;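 active means inhibition above its plate's threshold, mean inhibition of all tested compounds on the plate plus 3 SD, cut at about 37% in these data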;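 further: 0% = orexin A challenge wells and 100% = SB-334867-A antagonist wells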
Target sequence (O43613 whole entry, looked up): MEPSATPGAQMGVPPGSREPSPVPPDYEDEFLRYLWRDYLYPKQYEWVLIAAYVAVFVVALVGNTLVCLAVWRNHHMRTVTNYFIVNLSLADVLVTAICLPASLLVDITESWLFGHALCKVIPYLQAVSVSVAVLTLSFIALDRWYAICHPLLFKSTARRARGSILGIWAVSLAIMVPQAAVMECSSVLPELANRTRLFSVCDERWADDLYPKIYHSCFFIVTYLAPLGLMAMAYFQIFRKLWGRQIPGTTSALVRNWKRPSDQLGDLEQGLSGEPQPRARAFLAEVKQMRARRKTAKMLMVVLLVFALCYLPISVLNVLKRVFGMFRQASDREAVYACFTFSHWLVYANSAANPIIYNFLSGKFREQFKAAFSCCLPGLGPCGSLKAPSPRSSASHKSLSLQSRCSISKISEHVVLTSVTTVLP
CHO parental Ca – counter-screen for OX1R antagonists: effect in parental CHO cells. 330,000 compounds, 0.63% hits. inhibition, % at 5.6 µM. AID 463079. parental CHO-K1, ATP-induced calcium, Fluo-8 fluorescence;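 active means inhibition above that plate's mean sample inhibition plus 3 SD, cut at about 26% in these data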;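 further: 0% = ATP-challenged DMSO wells and 100% = DMSO wells without ATP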
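test system = CHO parental line | reagent = ATP stimulus | measured by = intracellular calcium via Fluo-8 no-wash fluorescent dye | control set = ATP and no-ATP DMSO wells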
CHO-K1 Ca antag – counter-screen for M1 antagonists: effect in parental CHO-K1 cells. ATP-induced calcium, Fluo-8 fluorescence. inhibition, % at 3 µM. 360,000 compounds, 0.6% hits. AID 602250;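 active means inhibition above a per-plate cutoff, the plate's mean sample inhibition plus 3 SD, cut at about 24% in these data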;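 further: 0% = DMSO plus EC80 ATP and 100% = DMSO alone without ATP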
M1 ag parental – nonselective activator or artifact in parental CHO-K1 cells | Fluo-8 calcium fluorescence; scaled to maximal ATP response, vehicle zero | activation, % at 3 µM | 360,000 compounds, 0.48% hits; in the data active means activation above about 15%;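 further: untransfected CHO-K1 host cells lacking M1 receptor as counterscreen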
OX1R antag-2 – blocks the human orexin 1 receptor. AID 485270. 330,000 compounds, 1.8% hits. O43613. OX1R-expressing cells, FRET antagonist read-out. inhibition, % at 6.6 µM; in the data active means inhibition mostly above about 38%, no sharp cut-off; inactive means mostly below about 40%;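 further: 0% = agonist challenge alone and 100% = reference antagonist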
The depositor's hits bear a star.

Screening CCn1c(SCC(=O)Nc2nc3ccc(C)cc3s2)nc2c(c1=O)SC(C)C2 (centres undefined) returned CHO-K1 Ca PAM 5, OX1R antag-1 59*, CHO parental Ca 45*, CHO-K1 Ca antag 5, M1 ag parental 0 and OX1R antag-2 81*.
For CCCc1nc(NCc2ccccn2)c2nnn(Cc3ccccc3F)c2n1 the results were CHO-K1 Ca PAM -3, OX1R antag-1 -21, CHO parental Ca -5, CHO-K1 Ca antag 30*, M1 ag parental 0 and OX1R antag-2 22.
Screening Cc1cc(C)cc(NC(=O)C2CCCN(S(=O)(=O)c3c(C)noc3C)C2)c1 (centres undefined) returned CHO-K1 Ca PAM -4, OX1R antag-1 11, CHO parental Ca -17, CHO-K1 Ca antag -4, M1 ag parental 0 and OX1R antag-2 72*.
For Cc1c(CCOC(=O)c2ccccc2)sc[n+]1Cc1ccccc1 the results were CHO-K1 Ca PAM -15, OX1R antag-1 -3, CHO parental Ca -2, CHO-K1 Ca antag 26*, M1 ag parental -1 and OX1R antag-2 -2.
CN1C(=O)C(CC(=O)Nc2ccc(F)cc2)N(CCCc2ccccc2)C1=S (centres undefined) was read as CHO-K1 Ca PAM 27, OX1R antag-1 48*, CHO parental Ca 4, CHO-K1 Ca antag 3, M1 ag parental 3 and OX1R antag-2 52.
CCC(=O)Nc1ccc2c(c1)nc1n2CCSC1 was read as CHO-K1 Ca PAM -7, OX1R antag-1 6, CHO parental Ca 4, CHO-K1 Ca antag 24*, M1 ag parental 0 and OX1R antag-2 9.
Screening Cn1c(=O)c(C(=O)NNC(=O)c2ccccc2Cl)c(O)c2ccccc21 returned CHO-K1 Ca PAM 8, OX1R antag-1 -20, CHO parental Ca 5, CHO-K1 Ca antag -12, M1 ag parental 0 and OX1R antag-2 27.
For Cc1onc(-c2c(F)cccc2Cl)c1C(=O)Nc1ccc(S(=O)(=O)N2CCOCC2)cc1 the results were CHO-K1 Ca PAM 18, OX1R antag-1 -5, CHO parental Ca -4, CHO-K1 Ca antag -7, M1 ag parental 4 and OX1R antag-2 4.
Screening COC(=O)Cn1c(=O)c2c(nc3n2CC(C)CN3CCc2ccccc2)n(C)c1=O (centres undefined) returned CHO-K1 Ca PAM -2, CHO-K1 Ca antag 4 and M1 ag parental 7.
O=C1C(=O)c2ccccc2C(O)=C1c1ccccc1F was read as CHO-K1 Ca PAM -15, OX1R antag-1 -9, CHO parental Ca -8, CHO-K1 Ca antag 5, M1 ag parental 0 and OX1R antag-2 46*.
`O=C(NCCO)/C(=C\c1ccc([N+](=O)[O-])o1)NC(=O)c1ccccc1` gave CHO-K1 Ca PAM -8, OX1R antag-1 -15, CHO parental Ca -14, CHO-K1 Ca antag 15, M1 ag parental 0 and OX1R antag-2 65*.
O=c1[nH]cnc(O)c1C(c1ccc2c(c1)OCO2)c1c(O)nc[nH]c1=O was read as CHO-K1 Ca PAM 21, OX1R antag-1 -11, CHO parental Ca 7, CHO-K1 Ca antag -13, M1 ag parental 0 and OX1R antag-2 35.
CCc1ccc(-c2n[nH]nc2C2=CC(=O)C[C@H](c3ccc(F)cc3)C2)cc1 was read as CHO-K1 Ca PAM 13, CHO-K1 Ca antag -6 and M1 ag parental 1.
Screening CCOC(=O)N1CCN(c2ncnc3c2[nH]c2ccc(F)cc23)CC1 returned CHO-K1 Ca PAM -6, OX1R antag-1 52*, CHO parental Ca 47*, CHO-K1 Ca antag 19, M1 ag parental 9 and OX1R antag-2 68.
`COc1ccc(C(=O)c2ccc(Cl)cc2)c(OC)c1OC` gave CHO-K1 Ca PAM 4, CHO-K1 Ca antag -7 and M1 ag parental 0.
Screening COc1ccc(N2CCN(c3ncnc4c3[nH]c3ccccc34)CC2)cc1 returned CHO-K1 Ca PAM 6, OX1R antag-1 71*, CHO parental Ca 75*, CHO-K1 Ca antag 8, M1 ag parental 11 and OX1R antag-2 89*.
`COc1ccccc1NS(=O)(=O)c1ccc(C)c(C(=O)NCCCN2CCCC2=O)c1` gave CHO-K1 Ca PAM -3, OX1R antag-1 -31, CHO parental Ca -21, CHO-K1 Ca antag 31*, M1 ag parental -1 and OX1R antag-2 24.
`CC(C(=O)Nc1ccc2c(c1)OCCO2)c1ccc([N+](=O)[O-])cc1` (centres undefined) gave CHO-K1 Ca PAM 12, OX1R antag-1 25, CHO parental Ca 31*, CHO-K1 Ca antag -1, M1 ag parental 17* and OX1R antag-2 3.
`Cc1ccccc1OCCSc1nc2ccccc2n1CCC(=O)O` gave CHO-K1 Ca PAM -16, OX1R antag-1 34, CHO parental Ca -11, CHO-K1 Ca antag 1, M1 ag parental 0 and OX1R antag-2 74*.
`COc1ccc(C(=O)NCC(C)(C)CNC(=O)c2ccc(OC)c(OC)c2)cc1OC` gave CHO-K1 Ca PAM 16, OX1R antag-1 -27, CHO parental Ca -21, CHO-K1 Ca antag -14, M1 ag parental 1 and OX1R antag-2 16.
`COc1ccc(-c2ccnc3nc(N4CCOCC4)nn23)cc1` gave CHO-K1 Ca PAM -7, OX1R antag-1 -2, CHO parental Ca -10, CHO-K1 Ca antag 24*, M1 ag parental 0 and OX1R antag-2 15.
`O=C1NC[C@@H](CCCCN2C[C@H](Cc3ccc(O)cc3)N(CC3CCCCC3)C(=O)C2=O)N(CCC2CCCCC2)C1=O` gave CHO-K1 Ca PAM 8, CHO-K1 Ca antag -9 and M1 ag parental 63*.
For CC(C)c1nnc(SCC(=O)NCc2ccco2)n1C the results were CHO-K1 Ca PAM -9, OX1R antag-1 -20, CHO parental Ca -3, CHO-K1 Ca antag 30*, M1 ag parental 0 and OX1R antag-2 18.
Cc1ccc(S(=O)(=O)N2[C@@H](c3ccc(F)cc3)C(C(=O)O)=CC[C@H]2c2ccc(C(C)C)cc2)cc1 was read as CHO-K1 Ca PAM 0, OX1R antag-1 -4, CHO parental Ca 7, CHO-K1 Ca antag 1, M1 ag parental -1 and OX1R antag-2 14.
For Cn1cc(C(=O)NS(=O)(=O)Nc2ccc(Br)cn2)c2ccccc21 the results were CHO-K1 Ca PAM -6, OX1R antag-1 0, CHO parental Ca -6, CHO-K1 Ca antag 1, M1 ag parental 0 and OX1R antag-2 -2.
Screening CNC(=O)c1ccsc1NC(=O)c1ccccc1 returned CHO-K1 Ca PAM 2, OX1R antag-1 -8, CHO parental Ca -5, CHO-K1 Ca antag -5, M1 ag parental 0 and OX1R antag-2 43*.
O=C(Nc1cccc(C(F)(F)F)c1)Oc1ccc(Cl)c2cccnc12 was read as CHO-K1 Ca PAM -33, OX1R antag-1 34, CHO parental Ca 62*, CHO-K1 Ca antag 36*, M1 ag parental 16* and OX1R antag-2 23.
